Bioassay records deposited in PubChem BioAssay by several laboratories.
EBI2 block = EBI2 (human) antagonism | P32249 | EBI2 beta-arrestin recruitment, luminescence, 7a,25-OHC stimulated | inhibition, % at 5 µM | actives 0.81% (n = 360,000) | AID 651636; in the data active = inhibition above about 38%;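 note: enzyme fragment complementation signal reports receptor beta-arrestin coupling in cells; 0% = agonist plus DMSO wells and 100% = wells without agonist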
APJ antagonist = antagonists of human APJ apelin receptor; P35414; CHO-K1 APJ beta-arrestin complementation, luminescence; inhibition, % at 20 µM; actives 0.32% (n = 330,000); AID 2521;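 active = inhibition above about 40% at 20 µM, limit read from the data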;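 note: cells challenged with 10 nM apelin-13 agonist together with compound; plate controls were apelin-13 plus DMSO wells for no effect and DMSO wells lacking apelin-13 for full effect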
APJ agonist = agonists of human APJ apelin receptor. P35414. CHO-K1 APJ PathHunter beta-arrestin, luminescence; 0% DMSO wells, 100% apelin. activation, % at 20 µM. actives 0.11% (n = 330,000). AID 2520;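 active = activation more than six SD over the plate average, tested at 20 µM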;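 note: 0% = DMSO alone and 100% = apelin-13 at 10 nM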
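Incubation: overnight seeding, 90 min compound at 25 °C, 1 h detection; test system: PathHunter CHO-K1 APJ (AGTRL-1) beta-arrestin reporter cells; amount: 1000 cells/well; doses: one dose, 20 µM compound, 1% DMSO; measured by: beta-gal luminescence; measure: agonist-driven arrestin binding to APJ; benchmarks: negative DMSO alone, positive Apelin-13 at 10 nM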
GAA850 FXN act = activators of GAA850 frataxin (FXN) promoter; HEK293 lucGAA850 FXN promoter luciferase reporter, 24 h; percent of 10 µM SAHA response; activation, % at 6 µM; actives 0.56% (n = 360,000);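 active = activation above the average of all compounds screened plus 3 SD, cutoff fixed separately per campaign, cut at about 7.5% in these data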;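 note: 0% = DMSO wells and 100% = 10 µM SAHA wells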
CXCR6 block = blocks human CXCR6 beta-arrestin recruitment. CHO-K1 PathHunter CXCR6 beta-arrestin, luminescence. inhibition, % at 20 µM. O00574. actives 0.36% (n = 360,000). AID 602244; in the data active = inhibition above about 34%, passing the limit was not always enough;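 note: antagonist mode with CXCL16 agonist at 10 nM final; 0% = 10 nM CXCL16 with DMSO and 100% = unstimulated wells without agonist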
CCR6 antagonist = antagonists of human CCR6 receptor; CHO-K1 CCR6 PathHunter beta-arrestin, luminescence, CCL20-stimulated; actives 0.49% (n = 340,000); inhibition, % at 20 µM; P51684;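 active = compounds whose inhibition of the agonist-driven luminescence signal at 20 µM reaches about 50%, limit read from the data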;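 note: cells stimulated with CCL20 at 14 nM final; plate controls were DMSO with CCL20 for no effect and DMSO without agonist for full effect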
Target sequence (P51684 whole entry, looked up): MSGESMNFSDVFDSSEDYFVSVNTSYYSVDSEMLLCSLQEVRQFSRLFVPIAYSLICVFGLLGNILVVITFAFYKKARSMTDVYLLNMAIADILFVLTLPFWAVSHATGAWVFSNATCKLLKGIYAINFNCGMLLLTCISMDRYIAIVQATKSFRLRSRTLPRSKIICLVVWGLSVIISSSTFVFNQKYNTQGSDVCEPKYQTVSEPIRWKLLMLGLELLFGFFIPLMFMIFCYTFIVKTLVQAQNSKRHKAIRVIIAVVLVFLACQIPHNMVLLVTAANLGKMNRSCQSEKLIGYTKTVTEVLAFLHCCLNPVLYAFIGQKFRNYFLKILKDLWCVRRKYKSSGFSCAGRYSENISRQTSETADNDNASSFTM
* marks the source's active call; other numbers are inactive results; . = no result given. Most compounds without a hit are left out; they make up all but 2% or so of the library.

SMILES	EBI2 block	APJ antagonist	APJ agonist	GAA850 FXN act	CXCR6 block	CCR6 antagonist
Oc1[nH]c2ccccc2c1N=Nc1nc2ccccc2s1	14	37	-8	6	28	58*
CN(C)c1ccc(/C=C/c2ccc3c4ccccc4ccc3[n+]2-c2ccccc2)cc1	45*	.	.	-14	62*	83*
O=C(/C(=C/c1ccc(Cl)cc1)c1nc2ccccc2[nH]1)c1ccccc1	50*	15	-1	-13	12	18
Nc1ccccc1SC(CC(=O)c1ccccc1)c1cccc([N+](=O)[O-])c1 (centres undefined)	2	.	.	11*	31	.
CC1C(c2ccccc2)N(C)C(c2ccccc2)C(C)C1(O)C#Cc1ccccc1 (centres undefined)	22	5	-3	2	6	50*
O=C1/C(=C\c2cccc(O)c2)SC(=S)N1Cc1ccccc1	-2	18	-3	-1	6	10
CCC1(CC)Cc2ccccc2-c2nc(NN)[nH]c(=O)c21	3	14	-7	0	29	50*
Cc1ccc2c(c1)c1ccc3c(c1n2C)C(=O)C=CC3=O	5	40	-5	-3	60*	106*
NC(=O)C1CCN(C(=O)/C=C/c2cccc(Br)c2)CC1	12	-10	-8	3	-4	8
O=c1ccc(-c2nc3ccccc3n2C(CCc2ccccc2)c2nc3ccccc3[nH]2)c[nH]1 (centres undefined)	-11	.	.	.	.	.
CNC(=S)N/N=C1\C(=O)c2cccc3cccc1c23	17	39	-5	2	37	52*
CCOc1cc(CNC(C)(C)CO)cc(Br)c1OCc1ccc(Cl)cc1Cl	-21	-20	-7	2	-6	50*
CN1CCc2nc(SCc3ccc(Cl)cc3)c(C#N)c(-c3cccs3)c2C1	.	27	-1	.	.	74*
O=C(N/N=C/c1cc(Cl)ccc1O)c1ccncc1	50*	-40	10	-6	-9	-2
CCOC(=O)C1=C(COC(=O)c2ccc(OC)c(OC)c2OC)NC(=O)NC1C (centres undefined)	-19	3	-1	4	0	0
CNc1cncc(-c2ccoc2)n1	-2	.	.	1	1	.
NS(=O)(=O)c1ccc(N=Nc2c(-c3ccccc3)[nH]n(-c3nc(-c4ccccc4)cs3)c2=O)cc1	2	32	-2	2	44*	49
O=C(CS(=O)CC(=O)NC12CC3CC(CC(C3)C1)C2)Nc1ccc(F)cc1 (centres undefined)	-6	-4	-2	-1	-4	9
Cc1cc(C)c2c(=O)n(CC(=O)Nc3cccc(Cl)c3C)sc2n1	2	-13	2	1	80*	12
C=CCN1C(=O)c2ccc(C(=O)Nc3ccccn3)cc2C1=O	1	16	-4	2	-9	13
CCN(CC)S(=O)(=O)c1ccc2oc(C(=O)NCc3ccc(C)cc3)c(C)c2c1	70*	6	2	-2	-6	13
O=C(N/N=C/c1cn(-c2ccccc2)nc1-c1cccs1)c1ccncc1	8	-14	0	2	8	53*
CCCCN(C(=O)CC1CCCC1)c1c(N)n(Cc2ccccc2)c(=O)[nH]c1=O	-5	.	.	0	0	.
COc1cccc(-c2cccc(-c3nc(C(=O)NCCCN4CCOCC4)cc4c3[C@H](CCO)N(S(=O)C(C)(C)C)C4)c2)c1 (some centres undefined)	11	.	.	.	3	.
CCS(=O)(=O)N1CCN(c2ccc([N+](=O)[O-])c(NC(C)c3ccccc3)c2)CC1 (centres undefined)	39	32	-4	1	36	41
COc1ccc(C2N=C(c3ccccc3)NO2)cc1OC (centres undefined)	-19	11	0	4	-3	15
Cc1ccc(NCCC(=O)c2ccccc2)cc1Cl	8	-10	-1	4	0	5
O=C(Oc1ccc(C(=S)N2CCOCC2)cc1Br)c1cc(Cl)ccc1Cl	54*	2	-5	1	8	37
O=C(COC(=O)CNC(=O)c1cccc(OC(F)F)c1)NNC(=O)c1ccccc1	-3	3	-6	0	4	2
Cc1noc(C)c1S(=O)(=O)Nc1ccc2c(c1)CC(=O)N([C@H](C)CO)C[C@H](C)[C@@H](CN(C)CC1CC1)O2	-7	7	-2	0	-5	-3
